Data published in ChEMBL document CHEMBL4049414, “Can We Make Small Molecules Lean? Optimization of a Highly Lipophilic TarO Inhibitor” (J Med Chem, 2017).
Activity calls are given as the source filed them. The calls are words filed in the database; no cut-off is given here.

Tests used:
[1] = Inhibition of TarO in methicillin-resistant Staphylococcus aureus membranes assessed as reduction in C55-P-P-GlcNAc production using C55-P as substrate in presence of UDP-GlcNAc by LC-MS analysis
[2] = Volume of distribution at steady state in mouse at 2 mg/kg, iv; type: ADME, organism-based; settings: in vivo, read-out: Vdss
[3] = AUC (0 to x) in mouse lung at 50 mg/kg, sc; type: ADME, organism-based
[4] = Clearance in mouse at 2 mg/kg, iv; type: ADME, organism-based; settings: in vivo
Staphylococcus aureus [5] = experiment: Potentiation of imipenem-induced antibacterial activity against methicillin-resistant Staphylococcus aureus COL MB 5393 infected in neutropenic balb/c mouse assessed as reduction in bacterial burden in kidney at 12.5 mg/kg, sc administered three times per day at 2, 5 and 8 hrs post challenge cotreated with imipenem measured 24 hrs post challenge; type: functional, organism-based
[6] = AUC (0 to infinity) in rat at 1 mg/kg, iv; type: ADME, organism-based; parameters: dose 1 mg/kg, time infinity, route intravenous; settings: in vivo
Staphylococcus aureus [7] = experiment: Potentiation of imipenem-induced antibacterial activity against methicillin-resistant Staphylococcus aureus COL MB 5393 infected in sc dosed neutropenic balb/c mouse assessed as reduction in bacterial burden in kidney administered three times per day at 2, 5 and 8 hrs post challenge cotreated with imipenem measured 24 hrs post challenge; type: functional, organism-based
[8] = AUC (0 to x) in mouse blood at 50 mg/kg, sc; type: ADME, organism-based
[9] = Volume of distribution at steady state in rat at 1 mg/kg, iv; type: ADME, organism-based; settings: in vivo, read-out: Vdss
Staphylococcus aureus [10] = experiment: Potentiation of imipenem-induced antibacterial activity against methicillin-resistant Staphylococcus aureus COL MB 5393 infected in neutropenic balb/c mouse assessed as log reduction in bacterial burden in kidney at 25 mg/kg, sc administered three times per day at 2, 5 and 8 hrs post challenge cotreated with imipenem measured 24 hrs post challenge; type: functional
[11] = Tmax in mouse blood at 50 mg/kg, sc; type: ADME, organism-based
[12] = AUC (0 to x) in mouse liver at 50 mg/kg, sc; type: ADME, organism-based
[13] = Cmax in mouse lung at 50 mg/kg, sc; type: ADME, organism-based; parameters: dose 50 mg/kg, route subcutaneous
[14] = Cmax in mouse spleen at 50 mg/kg, sc; type: ADME, organism-based; parameters: dose 50 mg/kg, route subcutaneous
Staphylococcus aureus [15] = experiment: Growth inhibition of methicillin-resistant Staphylococcus aureus COL after 20 hrs
Procedure, shortened: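 MRSA COL grown with compound alone, with no antibiotic added. Growth read by OD600. The value is the minimum concentration that inhibits 95% of growth (iMITC95).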

[16] = AUC (0 to infinity) in mouse at 2 mg/kg, iv; type: ADME, organism-based; parameters: dose 2 mg/kg, time infinity, route intravenous; settings: in vivo
[17] = Tmax in mouse spleen at 50 mg/kg, sc; type: ADME, organism-based
Staphylococcus aureus [18] = experiment: Potentiation of imipenem-induced antibacterial activity against methicillin-resistant Staphylococcus aureus COL MB 5393 infected in neutropenic balb/c mouse assessed as log reduction in bacterial burden in kidney at 50 mg/kg, sc administered three times per day at 2, 5 and 8 hrs post challenge cotreated with imipenem measured 24 hrs post challenge; type: functional
[19] = AUC (0 to x) in mouse spleen at 50 mg/kg, sc; type: ADME, organism-based
[20] = Terminal half life in rat at 1 mg/kg, iv; type: ADME, organism-based; settings: in vivo, read-out: beta t1/2 (converted)
[21] = Cmax in mouse kidney at 50 mg/kg, sc; type: ADME, organism-based; parameters: dose 50 mg/kg, route subcutaneous
[22] = Terminal half life in mouse at 2 mg/kg, iv; type: ADME, organism-based; settings: in vivo, read-out: beta t1/2 (converted)
Staphylococcus aureus [23] = experiment: Antibacterial activity against methicillin-resistant Staphylococcus aureus COL MB 5393 infected in neutropenic balb/c mouse assessed as reduction in bacterial burden in kidney at 12.5 to 50 mg/kg, sc administered three times per day at 2, 5 and 8 hrs post challenge measured 24 hrs post challenge; type: functional, organism-based
[24] = AUC (0 to x) in mouse kidney at 50 mg/kg, sc; type: ADME, organism-based
[25] = Cmax in mouse blood at 50 mg/kg, sc; type: ADME, organism-based; parameters: dose 50 mg/kg, route subcutaneous
[26] = system: Staphylococcus aureus subsp. aureus COL; experiment: Inhibition of methicillin-resistant Staphylococcus aureus COL TarO assessed as compound concentration required for potentiation of imipenem-mediated bacterial growth inhibition by 95% after 20 hrs
Procedure, shortened: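 MRSA COL grown with compound in the presence of imipenem at 4 μg/mL. Growth read by OD600. The value is the minimum concentration that inhibits 95% of growth (sMITC95).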

[27] = Ratio of Cmax in mouse spleen to Cmax in mouse blood at 50 mg/kg, sc; type: ADME, organism-based
[28] = Tmax in mouse kidney at 50 mg/kg, sc; type: ADME, organism-based
[29] = Cmax in mouse liver at 50 mg/kg, sc; type: ADME, organism-based; parameters: dose 50 mg/kg, route subcutaneous
[30] = Ratio of AUC (0 to x) in mouse spleen to AUC (0 to x) in mouse blood at 50 mg/kg, sc; type: ADME, organism-based; settings: read-out: Ratio AUC
Mus musculus = experiment: Toxicity in mouse at 50 mg/kg, sc; type: organism-based; settings: in vivo
[31] = Tmax in mouse liver at 50 mg/kg, sc; type: ADME, organism-based
[32] = Tmax in mouse lung at 50 mg/kg, sc; type: ADME, organism-based
[33] = Clearance in rat at 1 mg/kg, iv; type: ADME, organism-based; settings: in vivo

SMILES: C[C@H]1[C@@H](c2cccc(C(F)(F)F)c2)OC(=O)N1C(=O)NCc1cncc2ccccc12
- IC50 [1]: 0.162 µM
- Vd [2]: 13.1 to 13.5 L/kg
- AUC [3]: 123 µM·h
- clearance [4]: 3.66 to 3.68 L/h/kg
- Activity (Staphylococcus aureus [5]): inactive
- AUC(0-inf) [6]: 0.42 µM·h
- Activity (Staphylococcus aureus [7]): Dose-dependent effect
- AUC [8]: 9.9 µM·h
- Vd [9]: 6.6 L/kg
- log(activity) (Staphylococcus aureus [10]): 2
- Tmax [11]: 0.5 h
- AUC [12]: 322 µM·h
- Cmax [13]: 43.7 µM
- Cmax [14]: 29 µM
- MITC95 (Staphylococcus aureus [15]): > 200 µM
- AUC(0-inf) [16]: 1.26 µM·h
- Tmax [17]: 1 h
- log(activity) (Staphylococcus aureus [18]): 2.5
- AUC [19]: 75 µM·h
- half-life [20]: 1.7 h
- Cmax [21]: 95 µM
- half-life [22]: 6.4 h
- Activity (Staphylococcus aureus [23]): inactive
- AUC [24]: 336 µM·h
- Cmax [25]: 4.9 µM
- MITC95 [26]: 250 nM
- Kp [27]: 6 to 8
- Tmax [28]: 1 h
- Cmax [29]: 101 µM
- Kp [30]: 6 to 8
- Activity (Mus musculus): Non-Toxic
- Tmax [31]: 1 h
- Tmax [32]: 0.7 h
- clearance [33]: 5.56 to 5.58 L/h/kg
